Published values of several laboratories.
Compare with care: the assays were run in different laboratories.
Medium: plasma

CC[C@H](C)[C@H](NC(=O)[C@H](Cc1ccccc1)NC(=O)[C@H](CCC(=O)O)NC(=O)[C@H](CCCNC(=N)N)NC(=O)[C@H](C)NC(=O)[C@H](C)NC(=O)[C@H](CCC(N)=O)NC(=O)[C@H](CCC(=O)O)NC(=O)[C@H](CCC(=O)O)NC(=O)[C@H](CC(C)C)NC(=O)[C@H](Cc1ccc(O)cc1)NC(=O)[C@H](CO)NC(=O)[C@H](CO)NC(=O)[C@@H](NC(=O)[C@H](CC(=O)O)NC(=O)[C@H](CO)NC(=O)[C@@H](NC(=O)[C@H](Cc1ccccc1)NC(=O)[C@@H](NC(=O)CNC(=O)[C@H](CCC(=O)O)NC(=O)[C@H](C)NC(=O)CCc1c[nH]cn1)[C@@H](C)O)[C@@H](C)O)C(C)C)C(=O)N[C@@H](C)C(=O)N[C@@H](Cc1c[nH]c2ccccc12)C(=O)N[C@@H](CC(C)C)C(=O)N[C@H](C(=O)N[C@@H](CCCNC(=N)N)C(=O)NCC(=O)N[C@@H](CCCNC(=N)N)C(=O)N[C@@H](CCCCNC(=O)COCCOCCNC(=O)COCCOCCNC(=O)CC[C@H](NC(=O)CCCCCCCCCCCCCCCCC(=O)O)C(=O)O)C(=O)O)C(C)C — Cmax (rat; subcutaneous; 20 nmol/kg): 64.2 nM
CCc1cc(OC)c2nccc(N3CCc4c(cc(Cn5ccnc5)cc4-c4cn(C)nc4C(F)(F)F)C3=O)c2c1 — Cmax (male Sprague-Dawley rat; oral; 50 mg/kg): 2700 ng/mL
Oc1c(Br)cc(Cl)c2cccnc12 — Cmax (Sprague-Dawley rat; oral; 20 mg/kg): 1700 ng/mL
C=CC(=O)N1CC2CC(n3nc(-c4ccc(C(=O)Nc5ccccn5)cc4)c4c(N)ncnc43)CC2C1 (centres unmarked) — Cmax (male Wistar rat; oral; 300 mg/kg): 6140 ng/mL
Cc1c(-c2ccccc2)cccc1N1C(=O)c2cc(CN[C@H](C(=O)O)C(C)O)c(OCc3cccc(C#N)c3)cc2C1=O (some centres unmarked) — Cmax (Sprague-Dawley rat; intravenous; 5 mg/kg): 4350 ng/mL
N#Cc1ccc(Nc2nc(N)cc(Oc3c(F)cc(-c4ccc(C#N)cc4)cc3F)n2)cc1 — Cmax (Sprague-Dawley rat; oral; 5 mg/kg): 15.4 ng/mL
CCOC(=O)[C@@]12C[C@@H]1[C@@H](n1ccc3c(NC)nc(C#Cc4ccc(Cl)s4)nc31)[C@H](O)[C@@H]2O — Cmax (male Sprague-Dawley rat; oral; 10 mg/kg): 192 ng/mL
COCCOC(=O)C1=C(C)NC(C)=C(C(=O)OC(C)C)C1c1cccc([N+](=O)[O-])c1 (centres unmarked) — Cmax (male Sprague-Dawley rat; oral; 12 mg/kg): 85 ng/mL
O=C1N(Cc2ccccc2Cl)c2ccccc2C12NN=C(c1ccccc1)S2 (centres unmarked) — Cmax (Sprague-Dawley rat; oral; 40 mg/kg): 1190 ng/mL
COCc1nn(Cc2ccc(Cn3ccccc3=O)cc2)cc1C(=O)NCc1nccc(OC)c1F — Cmax (male Sprague-Dawley rat; oral; 10 mg/kg): 1940 ng/mL
CCc1cc(C(=O)NC)c2nccc(N3CCc4c(cc(Cn5ccnc5)cc4-c4cn(C)nc4C(F)(F)F)C3=O)c2c1 — Cmax (male Sprague-Dawley rat; oral; 100 mg/kg; single dose): 10100 ng/mL
COc1nc(-c2cc(C)c(N[C@@H](C)c3cc(F)cc(F)c3)nn2)ccc1-n1cnc(C)c1 — Cmax (male Sprague-Dawley rat; oral; 5 mg/kg; single dose): 3240 ng/mL
Cc1noc(-c2cc3cc(-c4nc(C(=O)NCc5ccncc5)[nH]c4C)ccc3[nH]2)n1 — Cmax (Sprague-Dawley rat; oral; 10 mg/kg; suspension): 2200 nM
C#Cc1cccc(Nc2ncnc3cc(OCCOC)c(OCCOC)cc23)c1 — Cmax (male Sprague-Dawley rat; oral; 12 mg/kg; single dose): 1580 ng/mL
N#Cc1[nH]nnc1-c1cccc(OCc2cc(C(F)(F)F)ccc2C(F)(F)F)c1 — Cmax (male Sprague-Dawley rat; oral; 10 mg/kg): 4820 ng/mL
CCc1nc(C(N)=O)c(Nc2ccc(N3CCC(N4CCN(C)CC4)CC3)c(OC)c2)nc1NC1CCOCC1 — Cmax (male Sprague-Dawley rat; oral; 10 mg/kg): 341 ng/mL
O=C(Nc1cc(F)c(F)c(F)c1)c1ccc(F)c(S(=O)(=O)NCc2cccc(B(O)O)c2)c1 — Cmax (male Sprague-Dawley rat; intravenous; 2 mg/kg): 460 ng/mL
CC(C)(C)C[C@H]1N[C@@H](C(=O)NCC[C@H](O)CO)[C@H](c2cccc(Cl)c2)[C@@]12C(=O)Nc1cc(Cl)c(F)cc12 — Cmax (rat; oral; 25 mg/kg): 6400 nM
COc1cc2c3c(n(CCCN4CCOCC4)c(=O)c2cc1OC)-c1cc2c(cc1C3=O)OCO2 — Cmax (female Fischer 344 rat; intravenous; 12 mg/m²; single dose): 301 ng/mL
COc1ccnc(CNC(=O)c2cn(Cc3ccc(Cn4ccccc4=O)cc3)nc2C(F)(F)F)c1F — Cmax (male Sprague-Dawley rat; oral; 10 mg/kg): 2490 ng/mL
COc1ccc2c(=O)n(C)c(-c3ccccc3)nc2c1 — Cmax (male Sprague-Dawley rat; intravenous; 2 mg/kg): 2130 ng/mL
COCc1nn(Cc2ccc(Cn3ccccc3=O)cc2)cc1C(=O)NCc1c(F)ccc(OC)c1F — Cmax (male Sprague-Dawley rat; oral; 10 mg/kg): 2890 ng/mL
N#Cc1[nH]nnc1-c1cccc(-c2cc(F)cc(C(F)(F)F)c2)c1 — Cmax (male Sprague-Dawley rat; oral; 10 mg/kg): 5750 ng/mL
